{"source": "paper PMC7338260", "about": "(European journal of medicinal chemistry, 2020)", "key": {"[1]": {"test_system": "HEK293 cell line expressing hNOD2 and NFκB-SEAP reporter", "test": "Human NOD2 signaling HEKBlue reporter assay", "type": "cell-based", "conditions": "read-out: RIPK2/NOD2 Cell Assay IC50, HEKBlue, 1 ng/mL L18-MDP, mean of two or three determinations ± standard deviation, NI: No inhibition up to 10 μM", "in_short": "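Cells seeded at 7.5-15x10^3 per well; after 24–48 h switched to HEKBlue detection medium and given an 11-point dose range of test compound together with the stimulant. SEAP read as absorbance at 620 nm after 7–9 h. Media-only background subtracted; % inhibition relative to DMSO/L18-MDP controls; IC50 by non-linear regression.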"}, "[2]": {"test_system": "XIAP-mediated RIPK2 ubiquitination", "conditions": "cited from earlier work"}, "[3]": {"biological_target": "Recombinant RIPK2 protein (Homo sapiens, UniProt O43353)", "sequence (O43353 whole entry)": "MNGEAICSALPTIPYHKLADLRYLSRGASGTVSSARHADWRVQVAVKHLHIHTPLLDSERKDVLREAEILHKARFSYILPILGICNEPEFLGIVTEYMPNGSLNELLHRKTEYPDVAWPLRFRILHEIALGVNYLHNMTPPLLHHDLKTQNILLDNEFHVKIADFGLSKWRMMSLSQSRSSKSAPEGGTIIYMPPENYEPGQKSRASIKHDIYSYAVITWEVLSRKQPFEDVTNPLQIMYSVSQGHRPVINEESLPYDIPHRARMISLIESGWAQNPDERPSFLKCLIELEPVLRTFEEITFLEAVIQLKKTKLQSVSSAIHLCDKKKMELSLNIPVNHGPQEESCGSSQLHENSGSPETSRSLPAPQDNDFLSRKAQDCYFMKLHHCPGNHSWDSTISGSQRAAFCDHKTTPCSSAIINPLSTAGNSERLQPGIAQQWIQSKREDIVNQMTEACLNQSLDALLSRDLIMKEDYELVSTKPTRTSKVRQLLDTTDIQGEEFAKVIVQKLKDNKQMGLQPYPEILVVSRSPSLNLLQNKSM", "test": "RIPK2 enzyme assay", "type": "biochemical", "conditions": "for selectivity for RIPK2 versus ALK2: ratio of ALK2 to RIPK2 kinase IC50", "in_short": "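Started with solution of 100 μM ATP + 1 mg/ml RS repeat peptide, 2 h RT; ADP-Glo luminescence. IC50 by non-linear regression. ALK2: human enzyme, casein 1 mg/mL, γ-33ATP 10 μM, 10 nM–100 μM compound, 30 min, 33P-casein.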"}, "[4]": {"test_system": "U2OS/NOD2 cells", "conditions": "cited from earlier work"}, "[5]": {"test_system": "RAW264.7 macrophages", "conditions": "cited from earlier work"}, "[6]": {"test_system": "GST-BIR2-cIAP1 and RIPK2", "conditions": "cited from earlier work"}, "[7]": {"test_system": "RAW264.7 macrophages", "type": "cell-based", "conditions": "at 1 μM; data not shown"}}}
{"smiles": "CCCS(=O)(=O)Nc1cc(-c2cc(-c3ccccc3S(C)(=O)=O)cnc2N)ccc1OC", "note": "[Compound 18ab, N-(5-(2-Amino-5-(2-(methylsulfonyl)phenyl)pyridin-3-yl)-2-methoxyphenyl)propane-1-sulfonamide]", "values": [{"measurement": "IC50", "setting": "[1]", "value": "> 10", "unit": "µM"}]}
{"smiles": "CCCS(=O)(=O)Nc1cc(-c2cc(-c3ccc(N4CCNCC4)cc3)cnc2N)ccc1O", "note": "[Compound 18n, N-(5-(2-Amino-5-(4-(piperazin-1-yl)phenyl)pyridin-3-yl)-2-hydroxyphenyl)propane-1-sulfonamide]", "values": [{"measurement": "IC50", "setting": "[1]", "value": "> 5", "unit": "µM"}]}
{"smiles": "CCCS(=O)(=O)Nc1cc(-c2cc(-c3ccc(N4CCNCC4)cc3)cnc2N)cc(OCC)c1OC", "note": "[Compound 18q, N-(5-(2-Amino-5-(4-(piperazin-1-yl)phenyl)pyridin-3-yl)-3-ethoxy-2-methoxyphenyl)propane-1-sulfonamide]", "values": [{"measurement": "IC50", "setting": "[1]", "value": "> 10", "unit": "µM"}]}
{"smiles": "CCCS(=O)(=O)Nc1cc(-c2cc(-c3ccc(N4CCNCC4)cc3)cnc2N)cc(F)c1OC", "note": "[Compound 18t, N-(5-(2-Amino-5-(4-(piperazin-1-yl)phenyl)pyridin-3-yl)-3-fluoro-2-methoxyphenyl)propane-1-sulfonamide]", "values": [{"measurement": "XIAP-mediated RIPK2 ubiquitination", "setting": "[2]", "value": "blocked"}, {"measurement": "selectivity for RIPK2 versus ALK2", "setting": "[3]", "value": "> 20", "unit": "fold"}, {"measurement": "inhibition of L18-MDP-induced CXCL8 production", "setting": "[4]", "value": "efficient inhibition"}, {"measurement": "inhibition of L18-MDP-induced TNFα release", "setting": "[5]", "value": "efficient inhibition"}, {"measurement": "interaction between GST-BIR2-cIAP1 and RIPK2", "setting": "[6]", "value": "interfered"}, {"measurement": "block of RIPK1 and RIPK3 dependent necroptosis", "setting": "[7]", "value": "did not block"}]}
{"smiles": "CCCS(=O)(=O)Nc1cc(-c2cc(-c3ccc(N4CCNCC4)cc3)cnc2N)cc(OC)c1OC", "note": "[Compound 18p, N-(5-(2-Amino-5-(4-(piperazin-1-yl)phenyl)pyridin-3-yl)-2,3-dimethoxyphenyl)propane-1-sulfonamide]", "values": [{"measurement": "XIAP-mediated RIPK2 ubiquitination", "setting": "[2]", "value": "blocked"}, {"measurement": "inhibition of L18-MDP-induced CXCL8 production", "setting": "[4]", "value": "efficient inhibition"}, {"measurement": "inhibition of L18-MDP-induced TNFα release", "setting": "[5]", "value": "efficient inhibition"}, {"measurement": "interaction between GST-BIR2-cIAP1 and RIPK2", "setting": "[6]", "value": "interfered"}]}
{"smiles": "COc1cc(-c2cc(-c3ccc(N4CCNCC4)cc3)cnc2C)cc(OC)c1OC", "note": "[Compound 9a, reference compound]", "values": [{"measurement": "IC50", "setting": "[1]", "value": "> 10", "unit": "µM"}]}
{"smiles": "CCCS(=O)(=O)Nc1cc(-c2cc(-c3ccc(S(C)(=O)=O)cc3)cnc2N)ccc1OC", "note": "[Compound 18ad, N-(5-(2-Amino-5-(4-(methylsulfonyl)phenyl)pyridin-3-yl)-2-methoxyphenyl)propane-1-sulfonamide]", "values": [{"measurement": "IC50", "setting": "[1]", "value": "> 10", "unit": "µM"}]}
{"smiles": "CCCS(=O)(=O)Nc1cc(-c2cc(-c3ccc(N4CCNCC4)cc3)cnc2N)ccc1OC", "note": "[Compound 18m, N-(5-(2-Amino-5-(4-(piperazin-1-yl)phenyl)pyridin-3-yl)-2-methoxyphenyl)propane-1-sulfonamide]", "values": [{"measurement": "IC50", "setting": "[3]", "value": "0.041 ± 0.019", "unit": "µM"}, {"measurement": "selectivity for RIPK2 versus ALK2", "setting": "[3]", "value": 86, "unit": "fold"}]}
